Laboratory results: ChEMBL document CHEMBL1154333, “Xanthepinone, an antimicrobial polyketide from a soil fungus closely related to Phoma medicaginis” (2009)
Values after ≈ are worked out from the molar mass of the structure shown.

Columns and labels:
Candida albicans = assay: Antifungal activity against Candida albicans by serial dilution test; type: functional
In short: (§1)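 Yeasts tested by serial dilution in YMG medium (glucose 1%, malt extract 1%, yeast extract 0.4%).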

Eremothecium coryli = assay: Antifungal activity against Nematospora coryli by serial dilution test; type: functional; in short: as §1
Rhizomucor miehei = assay: Inhibition of conidial germination in Mucor miehei; type: functional
In short: (§2)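 Conidia from 10-day-old cultures were pelleted (1000g, 10 min) and resuspended in distilled water. Each well held 0.5 × 10⁴ conidia in 0.2 mL distilled water and was incubated 16 h at 28 °C. Germinated conidia were counted under an inverted microscope: triplicates, 3 × 100 conidia. The value is the IC100, the concentration for complete germination inhibition.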

Proteus vulgaris = assay: Antibacterial activity against Proteus vulgaris by serial dilution test; type: functional
In short: (§3)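 Serial broth dilution in nutrient broth.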

Pyricularia grisea = assay: Inhibition of conidial germination in Magnaporthe grisea; type: functional
In short: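 M. grisea strain 70-15, grown on CM medium. Conidia were harvested from plates kept at 28 °C on a 16 h light/8 h dark cycle (24 °C in the dark). They were pelleted (1000g, 10 min) and resuspended in distilled water. Each well held 0.5 × 10⁴ conidia/0.2 mL water, 16 h at 28 °C. Germinated conidia were counted microscopically: triplicates, 3 × 100. Value given as IC100.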

Botrytis cinerea = assay: Inhibition of conidial germination in Botrytis cinerea; type: functional; in short: as §2
Saccharomyces cerevisiae = assay: Antifungal activity against Saccharomyces cerevisiae by serial dilution test; type: functional; in short: as §1
Brevibacillus brevis = assay: Antibacterial activity against Bacillus brevis ATCC 9999 by serial dilution test; type: functional; in short: as §3
Bacillus subtilis = assay: Antibacterial activity against Bacillus subtilis ATCC 6633 by serial dilution test; type: functional; in short: as §3
Escherichia coli = assay: Antibacterial activity against Escherichia coli K-12 by serial dilution test; type: functional; in short: as §3
[1] = test system: Enterobacter cloacae subsp. dissolvens; assay: Antibacterial activity against Enterobacter dissolvens by serial dilution test; type: functional; in short: as §3
Micrococcus luteus = assay: Antibacterial activity against Micrococcus luteus by serial dilution test; type: functional; in short: as §3
Pseudomonas fluorescens = assay: Antibacterial activity against Pseudomonas fluorescens by serial dilution test; type: functional; in short: as §3
Staphylococcus aureus = assay: Antibacterial activity against Staphylococcus aureus by serial dilution test; type: functional; in short: as §3
Paecilomyces variotii = assay: Inhibition of conidial germination in Paecilomyces variotii; type: functional; in short: as §2
Penicillium chrysogenum = assay: Inhibition of conidial germination in Penicillium notatum; type: functional; in short: as §2
Phytophthora infestans = assay: Inhibition of conidial germination in Phytophthora infestans; type: functional; in short: as §2
HeLa S3 = assay: Cytotoxicity against human HeLaS3 cells at 50 ug/ml; type: functional, cell-based
HepG2 = assay: Cytotoxicity against human HepG2 cells at 50 ug/ml; type: functional, cell-based

Structure (SMILES) | MIC (Candida albicans) | MIC (Eremothecium coryli) | MIC (Rhizomucor miehei; Rhizomucor miehei) | MIC (Proteus vulgaris) | IC100 (Pyricularia grisea) | IC100 (Botrytis cinerea) | MIC (Saccharomyces cerevisiae) | MIC (Brevibacillus brevis) | MIC (Bacillus subtilis) | MIC (Escherichia coli) | MIC [1] | MIC (Micrococcus luteus) | MIC (Pseudomonas fluorescens) | MIC (Staphylococcus aureus) | IC100 (Rhizomucor miehei) | IC100 (Paecilomyces variotii) | IC100 (Penicillium chrysogenum) | IC100 (Phytophthora infestans) | Activity (HeLa S3) | Activity (HepG2)
C[C@@H]1[C@H](O)[C@@H](C)/C=C/C=C/C=C/C=C/C=C/C=C/C=C/[C@H](O[C@@H]2O[C@H](C)[C@@H](O)[C@H](N)[C@@H]2O)C[C@@H]2O[C@](O)(C[C@@H](O)C[C@@H](O)[C@H](O)CC[C@@H](O)C[C@@H](O)CC(=O)O[C@H]1C)C[C@H](O)[C@H]2C(=O)O [AMPHOTERICIN B] | 10 µg/mL (≈ 10.8 µM) | 15 µg/mL (≈ 16.2 µM) | 5 µg/mL (≈ 5.41 µM) |  |  |  |  |  |  |  |  |  |  |  |  |  |  |  |  | 
CN[C@@H]1[C@H](O[C@H]2[C@H](O[C@H]3[C@H](O)[C@@H](O)[C@H](N=C(N)N)[C@@H](O)[C@@H]3N=C(N)N)O[C@@H](C)[C@]2(O)C=O)O[C@@H](CO)[C@H](O)[C@H]1O.CN[C@@H]1[C@H](O[C@H]2[C@H](O[C@H]3[C@H](O)[C@@H](O)[C@H](N=C(N)N)[C@@H](O)[C@@H]3N=C(N)N)O[C@@H](C)[C@]2(O)C=O)O[C@@H](CO)[C@H](O)[C@H]1O.O=S(=O)(O)O.O=S(=O)(O)O.O=S(=O)(O)O [STREPTOMYCIN SULFATE] |  |  |  | 5 µg/mL |  |  |  |  |  |  |  |  |  |  |  |  |  |  |  | 
COC(=O)C1(O)C(=O)C(C)=COc2oc3cccc(O)c3c(=O)c21 (stereo not drawn) [XANTHEPINONE] | 50 µg/mL (≈ 150 µM) | 10 µg/mL (≈ 30.1 µM) |  | 50 µg/mL (≈ 150 µM) | 2 µg/mL | 10 µg/mL | 25 µg/mL (≈ 75.2 µM) | > 50 µg/mL | > 50 µg/mL | > 50 µg/mL | > 50 µg/mL | > 50 µg/mL | > 50 µg/mL | 50 µg/mL (≈ 150 µM) | 25 µg/mL | 50 µg/mL | 25 µg/mL | 5 µg/mL | Not toxic | Not toxic
